The text below walks through data of ChEMBL document CHEMBL3091412, “Discovery of an irreversible HCV NS5B polymerase inhibitor” (Bioorg Med Chem Lett, 2013).

The test system of data set [1] is Hepatitis C virus. Nature of the data set: Antiviral activity against HCV Con1 in eplicon cells after 3 days by RT-PCR analysis. The format is functional, organism-based, Hepacivirus hominis. As to conditions: isolate Con1, 72 h. An outline of the steps:
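HCV 1b-Con1 replicon cells seeded at 5000 cells/well one day before treatment; inhibitor in DMSO added as 10 serial twofold dilutions in duplicate (final 0.5% DMSO, 5% FBS). Harvested 3 days post dosing; replicon RNA quantified by real-time RT-PCR (Taqman), GAPDH RNA as endogenous control; EC50 calculated.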

The nature of data set [2]: Irreversible inhibition of HCV1b NS5B delta21 polymerase by radiolabeled nucleotide incorporation assay. More on the design: species or system Hepatitis C virus subtype 1b.
In data set [3] the test system is Human immunodeficiency virus. Nature of the data set: Inhibition of HIV RNA-dependent DNA polymerase.
Data set [4] relates to Hepacivirus hominis. Kind of data set: Inhibition of HCV NS3 helicase.
Data set [5] deals with Hepacivirus hominis. Nature of the data set: Inhibition of HCV NS3 protease.
Data set [6] has as its system Enterovirus C. Nature of the data set: Inhibition of Poliovirus RNA-dependent RNA polymerase.
Data set [7] can be described thus: Half life in iv dosed Sprague-Dawley rat. Type of data set: ADME, organism-based. As to conditions: in vivo.
Data set [8] can be described thus: Clearance in beagle dog. As to conditions: in vivo. The format is ADME, organism-based, Canis lupus familiaris.
Data set [9] can be described thus: Ratio of drug uptake in brain to plasma of Sprague-Dawley rat at 10 mg/kg, po. The format is ADME, organism-based. More on the design: dose 10 mg/kg, route oral. As to conditions: read-out: BPR. An outline of the steps: (§1)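 Crystalline sodium salt given orally at 10 mg/kg to fasted male Sprague Dawley rats. Liver and brain uptake were measured and reported as the mean tissue-to-plasma ratio.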

The nature of data set [10]: Oral bioavailability in cynomolgus monkey at 3 mg/kg. Type of data set: ADME, organism-based, Macaca fascicularis. As to conditions: in vivo. An outline of the steps:
(§2)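 The compound was given as a crystalline sodium salt. Pharmacokinetics were studied in Sprague Dawley rats, Cynomolgus monkeys and Beagle dogs after oral (PO) and IV dosing. Oral exposure was read as AUC, and the oral dose was 3 mpk in monkeys and dogs. Volume of distribution was taken at steady state.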

A short description of data set [11]: Plasma protein binding in cynomolgus monkey. As to conditions: read-out: PPB (converted). Type of data set: ADME, cell-free, Macaca fascicularis.
Data set [12] is described as follows: Oral bioavailability in beagle dog at 3 mg/kg. Type of data set: ADME, organism-based, Canis lupus familiaris. As to conditions: in vivo. The gist of the method:
as §2

Data set [13] can be described thus: Volume of distribution at steady state in cynomolgus monkey. The format is ADME, organism-based, Macaca fascicularis. As to conditions: in vivo, read-out: Vdss. An outline of the steps: as §2
The nature of data set [14]: Clearance in cynomolgus monkey. Type of data set: ADME, organism-based, Macaca fascicularis. As to conditions: in vivo.
Data set [15] can be described thus: Half life in iv dosed beagle dog. Type of data set: ADME, organism-based, Canis lupus familiaris. As to conditions: in vivo.
Data set [16] is described as follows: Volume of distribution at steady state in Sprague-Dawley rat. The format is ADME, organism-based. As to conditions: in vivo, read-out: Vdss. An outline of the steps: as §2
Data set [17] can be described thus: Half life in iv dosed cynomolgus monkey. Type of data set: ADME, organism-based, Macaca fascicularis. As to conditions: in vivo.
Data set [18] can be described thus: AUC in Sprague-Dawley rat at 10 mg/kg, po. Also on record: dose 10 mg/kg, route oral. The format is ADME, organism-based. As to conditions: plasma. The gist of the method: (§3)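 Given orally as crystalline sodium salt; plasma AUC determined in Sprague Dawley rats (10 mpk), Cynomolgus monkeys (3 mpk) or Beagle dogs (3 mpk).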
The nature of data set [19]: AUC in cynomolgus monkey at 3 mg/kg, po. Type of data set: ADME, organism-based, Macaca fascicularis. More on the design: dose 3 mg/kg, route oral. As to conditions: plasma. An outline of the steps:
as §3

Data set [20] is described as follows: Plasma protein binding in Sprague-Dawley rat. The format is ADME, cell-free. As to conditions: read-out: PPB (converted).
The nature of data set [21]: Plasma protein binding in human. The format is ADME, cell-free. As to conditions: read-out: PPB (converted).
Data set [22] is described as follows: Clearance in Sprague-Dawley rat. Type of data set: ADME, organism-based. As to conditions: in vivo.
Data set [23] in a line: Ratio of drug uptake in liver to plasma of Sprague-Dawley rat at 10 mg/kg, po. Type of data set: ADME, organism-based. More on the design: dose 10 mg/kg, route oral. The gist of the method: as §1
Data set [24] in a line: Plasma protein binding in beagle dog. The format is ADME, cell-free, Canis lupus familiaris. As to conditions: read-out: PPB (converted).
Data set [25] is described as follows: Volume of distribution at steady state in beagle dog. Type of data set: ADME, organism-based, Canis lupus familiaris. As to conditions: in vivo, read-out: Vdss. The gist of the method:
as §2

Data set [26] is described as follows: Oral bioavailability in Sprague-Dawley rat at 10 mg/kg. The format is ADME, organism-based. As to conditions: in vivo.
Data set [27] can be described thus: AUC in beagle dog at 3 mg/kg, po. Type of data set: ADME, organism-based, Canis lupus familiaris. Also on record: dose 3 mg/kg, route oral. As to conditions: plasma. The gist of the method:
as §3

The source made the active and inactive calls. The calls are words filed in the database; no cut-off is given here.

As to `Cc1cc2c(-c3ccc[nH]c3=O)c(C(=O)O)n(Cc3ccc(Cl)nc3)c2cc1F`, the EC50 in data set [1] is over 1000 nM. In data set [2], this molecule had an IC50 of 9 nM.

Consider `Cc1cc2c(-c3ccc[nH]c3=O)c(C(=O)O)n(Cc3cc4ccccc4nc3Cl)c2cc1F`, for which the inhibition result in data set [3], in [4], in [5] and in [6] was “inactive” throughout.

For `Cc1cc2c(-c3ccc[nH]c3=O)c(C(=O)[O-])n(Cc3cc4ccccc4nc3Cl)c2cc1F.[Na+]`, the half-life is 7 h in data set [7], 2 h in data set [15] and 5 h in [17]. In addition, the clearance in [8] was 13 mL/min/kg; in data set [14] it was 3.5 mL/min/kg; in data set [22] it was 1.5 mL/min/kg. Besides, the Kp in data set [9] is under 0.01; in data set [23], 0.4. Also, the bioavailability amounted to 38% in data set [10], 38% in [12] and 14% in data set [26]. For the same molecule, the fraction unbound in data set [11] is 0.005; in data set [20], 0.002; in data set [21] it was 0.003; in [24], 0.004. Besides, the Vd was 1.2 L/kg in data set [13], 0.3 L/kg in [16] and 1.7 L/kg in data set [25]. For the same molecule, the AUC in [18] came out at 35 µM·h; in data set [19], 11.5 µM·h; in data set [27] it was 3.2 µM·h.

Turning to `Cc1cc2c(-c3ccc[nH]c3=O)c(C(=O)O)n(Cc3cc4ccc(F)cc4nc3Cl)c2cc1F`, the response in [1] was half-maximal at 20 nM (EC50). In [2], the IC50 stood at 20 nM.

`Cc1cc2c(-c3ccc[nH]c3=O)c(C(=O)O)n(Cc3cnc4ccccc4c3Cl)c2cc1F` showed an EC50 in [1] of 20 nM. Further, the IC50 in data set [2] was found to be 6 nM.

Turning to `Cc1cc2c(-c3ccc[nH]c3=O)c(C(=O)O)n(Cc3c(Cl)nc4ccccc4c3Cl)c2cc1F`, in data set [1], the EC50 is over 1000 nM. The molecule also had an IC50 in [2] of 60 nM.

As for `Cc1cc2c(-c3ccc[nH]c3=O)c(C(=O)O)n(Cc3cc4cc(F)c(F)cc4nc3Cl)c2cc1F`, the EC50 in data set [1] was determined as 30 nM. The molecule further returned an IC50 in data set [2] of 10 nM.

As to `Cc1cc2c(-c3ccc[nH]c3=O)c(C(=O)O)n(Cc3cc(F)cnc3Cl)c2cc1F`, a half-maximal response in [1] (EC50) required 1000 nM. Further, in data set [2], inhibition was half-maximal at 12 nM (IC50).

In the case of `COc1ccc2cc(Cn3c(C(=O)O)c(-c4ccc[nH]c4=O)c4cc(C)c(F)cc43)c(Cl)nc2c1`, in [1], the midpoint of the response, the EC50, lay at 10 nM. In addition, in data set [2], it took 6 nM to reach half-maximal inhibition (IC50).

For `Cc1ccc2nc(Cl)c(Cn3c(C(=O)O)c(-c4ccc[nH]c4=O)c4cc(C)c(F)cc43)cc2c1`, it took 25 nM to reach a half-maximal effect in data set [1] (EC50). This molecule also displayed an IC50 in data set [2] of 20 nM.

For orientation: EC50 means the concentration giving half of the maximal effect. Usually IC50 stands for the concentration that gives 50% inhibition. The half-life is the time in which the quantity being followed falls by half. Broadly, the clearance is a measure of how efficiently the substance is removed, as volume per time. A word on the bioavailability: it is dose-corrected exposure relative to a reference, in per cent. The term AUC denotes the area under the concentration-time curve, a measure of exposure.
